Among the data in ChEMBL document CHEMBL1124189, “2-(2-Aryl-2-oxoethylidene)-1,2,3,4-tetrahydropyridines. Novel isomers of 1,4-dihydropyridine calcium channel blockers” (J Med Chem, 1988) are IC50 and EC25 values, retold here.

For test [1], the target named is Voltage-gated L-type calcium channel (Rattus norvegicus, UniProt P22002+Q02485+P27732). The experiment in a line: Inhibition of [3H]nitrendipine binding to calcium channels in the rat brain. It is filed as tissue-based.
The species entered for test [2] is Rattus norvegicus. Put plainly: Concentration required to produce 25% increase in coronary flow. It counts as functional. Summed up: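 Langendorff isolated hearts from male rats (400–600 g), pentobarbital 50 mg/kg ip anesthesia, heparin 2000 units ip; retrograde aortic perfusion with modified Krebs-Henseleit bicarbonate buffer, about 15 mL/min for 2–3 min, then constant 70 mmHg pressure, 37 °C; spontaneously beating. Coronary flow taken as percent change from control; EC25 (25% increase) read graphically from at least two hearts.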

In test [3] the test system is Rattus norvegicus. Put plainly: Concentration required to produce 25% increase in intraventricular pressure(LV dp/dt). It counts as functional, Cardiac ventricle. Summed up: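 Isolated perfused male rat heart (400–600 g; pentobarbital 50 mg/kg ip, heparin 2000 units ip), Krebs-Henseleit bicarbonate buffer at constant 70 mmHg, 37 °C, spontaneous beating; LV dP/dt expressed as percent change from control; concentration giving a 25% increase (or decrease) in LV dP/dt determined graphically, minimum two hearts.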

The species entered for test [4] is Oryctolagus cuniculus. Put plainly: The compound was tested for inhibition of potassium depolarized Rabbit aorta. It is filed as functional.

The structures appear in SMILES notation.

Broadly, the IC50 is the concentration that inhibits the measured activity by half. As a reminder, the EC25 is the concentration at which the effect reaches the 25% level. A high value points to a need for much substance. Consider `CCOC(=O)[C@@H]1C(C2=C(O)c3ccccc3CC2)=NC(C)=C(C#N)[C@H]1c1ccccc1C(F)(F)F`, for which the IC50 in test [1] is reported as above 1000 nM. Also, the EC25 in test [2] is reported as 1000 nM; in test [3] it was above 1000 nM.

As to `CCOC(=O)[C@@H]1/C(=C/C(=O)c2ccccc2)N=C(C)/C(=C(/O)OCC)[C@H]1c1ccccc1[N+](=O)[O-]`, the figures for the IC50 in test [1] and in test [4] were 31.1 nM and 17000 nM, respectively. The concentration for an effect of 25% (EC25) came out at 100 nM in test [2] and 2200 nM in test [3].

With `CCOC(=O)C1=C(C)N=C(C2=C(O)c3ccccc3CC2)[C@@H](C(=O)OCC)[C@@H]1c1ccccc1C(F)(F)F`, in test [1], the IC50 was above 1000 nM.

On to `CCOC(=O)CC1=NC(C)=C(C#N)C(c2ccccc2C(F)(F)F)/C1=C(\O)OCC` (configuration not stated), for which the IC50 in test [1] was 149.6 nM.

On to `CCOC(=O)C1=C(C)N=C(/C=C(\O)c2ccccc2)[C@@H](C(=O)OCC)[C@@H]1c1ccccc1`, for which the IC50 in test [1] was found to be 912.8 nM. The EC25 came to 200 nM in test [2] and 500 nM in test [3].

As for `CCOC(=O)[C@@H]1/C(=C/C(=O)c2ccc(Cl)cc2)N=C(C)/C(=C(/O)OCC)[C@H]1c1ccccc1C(F)(F)F`, the IC50 in test [1] stood at 162.5 nM. Also, the EC25 in test [2] and in test [3] was below 100 nM each time.

As for `CCOC(=O)C1=C(C)N=C(/C=C(\O)OCC)C(C(=O)OCC)C1c1ccccc1C(F)(F)F` (configuration not stated), the half-inhibitory concentration (IC50) in test [1] came out at 346.9 nM. Moreover, the EC25 in test [2] is below 100 nM; in test [3], above 300 nM.

As to `CCOC(=O)[C@@H]1/C(=C/C(=O)c2ccccc2Cl)N=C(C)/C(=C(/O)OCC)[C@H]1c1ccccc1C(F)(F)F`, the IC50 in test [1] is on record as above 1000 nM.

With `CCOC(=O)[C@@H]1/C(=C/C(=O)c2ccc(C)cc2)N=C(C)/C(=C(/O)OCC)[C@H]1c1ccccc1C(F)(F)F`, in test [1], the IC50 is given as 413.7 nM. Also, the concentration for an effect of 25% (EC25) in test [2] was 130 nM; in test [3] it was above 300 nM.

As for `CCOC(=O)[C@@H]1C(/C=C(\O)c2ccccc2)=NC(C)=C([N+](=O)[O-])[C@H]1c1ccccc1C(F)(F)F`, in test [1], the IC50 was 335.8 nM. The concentration for an effect of 25% (EC25) is 100 nM in test [2] and above 300 nM in test [3].

As for `CCOC(=O)[C@@H]1C(/C=C(\O)c2ccccc2)=NC2=C(C(=O)CCC2)[C@H]1c1ccccc1C(F)(F)F`, the concentration for half-maximal inhibition (IC50) in test [1] is above 1000 nM. Besides, the EC25 in test [2] worked out at 1400 nM; in test [3], 1500 nM.

For the molecule `CCOC(=O)[C@@H]1/C(=C/C(=O)c2ccccc2)N=C(C)/C(=C(/O)OCC)[C@H]1c1ccccc1C(F)(F)F`, the IC50 in test [1] is 296.9 nM. Moreover, the EC25 in test [2] is given as below 100 nM; in test [3], above 3000 nM.

With `CCOC(=O)[C@@H]1/C(=C/C(=O)c2ccccc2)N=C(C)/C(=C(/O)OCC)[C@H]1c1cccc(Cl)c1Cl`, the IC50 in test [1] is on record as 27.7 nM. In addition, the results for the EC25 in test [2] and in test [3] were 200 nM and above 300 nM, respectively.

As to `CCO/C(O)=C1C(C)=N/C(=C\C(=O)c2ccccc2)[C@@H](C(=O)c2ccccc2)[C@@H]\1c1ccccc1C(F)(F)F`, the IC50 in test [1] came to 591.4 nM. Also, the concentration for an effect of 25% (EC25) in test [2] is reported as 380 nM; in test [3] it was 1200 nM.

For the molecule `CCOC(=O)[C@@H]1/C(=C/C(=O)c2ccncc2)N=C(C)/C(=C(/O)OCC)[C@H]1c1ccccc1C(F)(F)F`, the IC50 in test [1] was determined as 25.5 nM; in test [4], 3100 nM. For the same molecule, the values for the EC25 in test [2] and in test [3] were 30 nM and above 300 nM, respectively.

Consider `CCOC(=O)[C@@H]1/C(=C/C(=O)c2ccc(N(C)C)cc2)N=C(C)/C(=C(/O)OCC)[C@H]1c1ccccc1C(F)(F)F`, for which the concentration for half-maximal inhibition (IC50) came to 31.7 nM in test [1] and 2700 nM in test [4]. The results for the concentration for an effect of 25% (EC25) in test [2] and in test [3] were 200 nM and above 300 nM, respectively.

`CCOC(=O)CC1=C(C(=O)OCC)C(c2ccccc2C(F)(F)F)/C(=C(\O)OCC)C(C)=N1` (configuration not stated): the IC50 in test [1] stood at 20 nM.

In the case of `CC1=C([N+](=O)[O-])[C@@H](c2ccccc2C(F)(F)F)[C@H](C(=O)c2ccccc2)C(/C=C(\O)c2ccccc2)=N1`, the IC50 in test [1] is on record as above 1000 nM.

As for `CCOC(=O)[C@@H]1/C(=C/C(=O)c2ccc(F)cc2)N=C(C)/C(=C(/O)OCC)[C@H]1c1ccccc1C(F)(F)F`, the results for the IC50 in test [1] and in test [4] were 116.7 nM and 150000 nM, respectively. For the same molecule, the figures for the EC25 in test [2] and in test [3] were 300 nM and above 300 nM, respectively.

In the case of `CCOC(=O)C1C(/C=C(\O)c2ccccc2)=NC(C)=C(C#N)C1c1ccccc1C(F)(F)F` (configuration not stated), the IC50 in test [1] came to 1021 nM. For the same molecule, the EC25 in test [2] came to 300 nM; in test [3] it was 3000 nM.

Molecule `COC(=O)C1=C(C)NC(C)=C(C(=O)OC)C1c1ccccc1[N+](=O)[O-]` [NIFEDIPINE] yielded an IC50 in test [4] of 200 nM. The EC25 is listed as 10 nM in test [2] and 300 nM in test [3].
